# Published values collected from several papers.
# Compare with care: the assays were run in different laboratories.
# Target: NT-3 growth factor receptor (NTRK3, Homo sapiens, UniProt Q16288)
SMILES,observed,method,concentration,remaining binding [%]
CC(=O)N1CCC(c2ccc(C(=O)NC(=N)N)cc2C(F)(F)F)CC1,cell-free assay,competition with immobilised ligand,1 µM,100
COc1cnc(Nc2cccc(S(N)(=O)=O)c2)nc1N1CCN(c2ccccc2)CC1,binding,competition with immobilised ligand,1 µM,61
O=C(NCCCN1CCOCC1)c1ccc(Nc2nccc(-c3cc4ccccc4s3)n2)cc1,binding,competition with immobilised ligand,1 µM,75
Cc1cnn2ncc(-c3ccnc(N(C)C)n3)c2c1,binding,,1 µM,73
O=C(c1ccc(Nc2ncc(Cl)c(-c3cc4ccccc4s3)n2)cc1)N1CCC(N2CCCC2)CC1,binding,competition with immobilised ligand,1 µM,36
CN(c1nccc(-c2cnn3ncccc23)n1)C1CC1,binding,,1 µM,100
COc1cnc(Nc2cccc(S(N)(=O)=O)c2)nc1N1CCN(c2ccccc2)C(=O)C1,binding,competition with immobilised ligand,1 µM,100
O=c1nc(-c2ccccn2)sc2ccccc12,cell-free assay,competition with immobilised ligand,1 µM,72
N[C@@H]1CCN(c2nccc(-c3cnn4ncccc34)n2)C1,binding,,1 µM,100
O=C(NCC1CCOCC1)c1n[nH]cc1NC(=O)c1c(F)cccc1F,binding,competition with immobilised ligand,1 µM,98
C[C@H](NC(=O)c1cnc2n1[C@](C)(Cc1ccc(C#N)cc1)C(=O)N2c1cc(Cl)c(F)c(Cl)c1)C(=O)NC1(c2ccccn2)CC1,cell-free assay,competition with immobilised ligand,1 µM,100
c1cnn2ncc(-c3ccnc(N4CCC45COC5)n3)c2c1,binding,,1 µM,73
c1cncc(-c2cccc(Nc3nccc(NC4CCCCC4)n3)c2)c1,binding,competition with immobilised ligand,10 µM,27
Cc1cc(NC(=O)c2cccc(S(F)(F)(F)(F)F)c2)cc(-n2ccn3nc(-c4cccnc4)cc23)c1,cell-free assay,competition with immobilised ligand,1 µM,27.2
CN(C)c1nccc(-c2cnn3ncccc23)n1,binding,,1 µM,72
O=C(N1CCS(=O)(=O)CC1)N1C[C@H](c2ccc(OC(F)(F)F)cc2)C[C@H](c2nc(C3CC3)no2)C1,cell-free assay,competition with immobilised ligand,1 µM,100
C[C@H]1CCN(c2nccc(-c3cnn4ncccc34)n2)C1,binding,,1 µM,63
O=C(Nc1cccnn1)N1CC(C/C=C/c2cncc(Oc3ccc(C(F)(F)F)cn3)n2)C1,cell-free assay,competition with immobilised ligand,1 µM,85
Cc1cnc(Nc2ccc(C(=O)N3CCC(N4CCCC4)CC3)cc2)nc1-c1cc2ccccc2s1,binding,competition with immobilised ligand,1 µM,16
C=CC(=O)N1CCC(C(=O)NCC(=O)N2CCN(c3nc(-c4cnc(N)nc4C(F)F)nc(N4CCOCC4)n3)CC2)CC1,binding,competition with immobilised ligand,1 µM,86
CO[C@@H](C)c1c(Nc2ccc([C@H](N(C)C(=O)C3CCS(=O)(=O)CC3)C(F)(F)F)cc2)cnc2cc(Cl)nn12,cell-free assay,competition with immobilised ligand,1 µM,100
FC(F)(F)Oc1cccc(-c2cnc3ccc(-c4ccncc4)nn23)c1,cell-free assay,competition with immobilised ligand,5 µM,20
